The results in this text go back to ChEMBL document CHEMBL1156112, “Discovery of 3-(1H-indol-3-yl)-4-[2-(4-methylpiperazin-1-yl)quinazolin-4-yl]pyrrole-2,5-dione (AEB071), a potent and selective inhibitor of protein kinase C isotypes” (J Med Chem, 2009).

Active and inactive are the calls of the source. No cut-off for these calls is given here. Some results are limits rather than exact numbers.

Data set [1] addresses Protein kinase C delta type (Homo sapiens, UniProt Q05655). Put plainly: Inhibition of PKCdelta by SPA.
Data set [2] concerns the target Mitogen-activated protein kinase 8 (Homo sapiens, UniProt P45983). Nature of the data set: Inhibition of human recombinant JNK1.
Data set [3] is described as follows: cells. The following applies: Mus musculus, CBA, Bone marrow cell.
For data set [4], the target named is Cyclin-dependent kinase 2/cyclin A (Homo sapiens, UniProt P24941). Nature of the data set: Inhibition of human recombinant CDK2/cyclin A. It counts as protein-complex assay.
Data set [5] addresses Protein kinase C eta type (Homo sapiens, UniProt P24723). Nature of the data set: Inhibition of PKCeta by SPA.
Data set [6] addresses Insulin-like growth factor 1 receptor (Homo sapiens, UniProt P08069). Put plainly: Inhibition of human recombinant IGF1R.
A short description of data set [7]: Clearance in OFA rat at 5 mg/kg, iv. It counts as ADME, organism-based. Also on record: dose 5 mg/kg, route intravenous. The following applies: in vivo. In outline: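 Rats dosed either 5 mg/kg iv in 75% saline (0.9%)-25% PEG400 or 20 mg/kg po in 75% water-25% PEG400. OFA or Lewis rats were used depending on the compound. Values are averages of three animals. AUC is extrapolated to infinity. Oral bioavailability (F) comes from the po and iv exposures.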

Data set [8] has as its target Mitogen-activated protein kinase 10 (Homo sapiens, UniProt P53779). Nature of the data set: Inhibition of human recombinant JNK3.
The target in data set [9] is Tyrosine-protein kinase ZAP-70 (Homo sapiens, UniProt P43403). Nature of the data set: Inhibition of human recombinant ZAP70.
The target of data set [10] is Tyrosine-protein kinase ABL1 (Homo sapiens, UniProt P00519). Put plainly: Inhibition of human recombinant Abl.
Chain of Tyrosine-protein kinase ABL1 (P00519 whole entry, canonical isoform): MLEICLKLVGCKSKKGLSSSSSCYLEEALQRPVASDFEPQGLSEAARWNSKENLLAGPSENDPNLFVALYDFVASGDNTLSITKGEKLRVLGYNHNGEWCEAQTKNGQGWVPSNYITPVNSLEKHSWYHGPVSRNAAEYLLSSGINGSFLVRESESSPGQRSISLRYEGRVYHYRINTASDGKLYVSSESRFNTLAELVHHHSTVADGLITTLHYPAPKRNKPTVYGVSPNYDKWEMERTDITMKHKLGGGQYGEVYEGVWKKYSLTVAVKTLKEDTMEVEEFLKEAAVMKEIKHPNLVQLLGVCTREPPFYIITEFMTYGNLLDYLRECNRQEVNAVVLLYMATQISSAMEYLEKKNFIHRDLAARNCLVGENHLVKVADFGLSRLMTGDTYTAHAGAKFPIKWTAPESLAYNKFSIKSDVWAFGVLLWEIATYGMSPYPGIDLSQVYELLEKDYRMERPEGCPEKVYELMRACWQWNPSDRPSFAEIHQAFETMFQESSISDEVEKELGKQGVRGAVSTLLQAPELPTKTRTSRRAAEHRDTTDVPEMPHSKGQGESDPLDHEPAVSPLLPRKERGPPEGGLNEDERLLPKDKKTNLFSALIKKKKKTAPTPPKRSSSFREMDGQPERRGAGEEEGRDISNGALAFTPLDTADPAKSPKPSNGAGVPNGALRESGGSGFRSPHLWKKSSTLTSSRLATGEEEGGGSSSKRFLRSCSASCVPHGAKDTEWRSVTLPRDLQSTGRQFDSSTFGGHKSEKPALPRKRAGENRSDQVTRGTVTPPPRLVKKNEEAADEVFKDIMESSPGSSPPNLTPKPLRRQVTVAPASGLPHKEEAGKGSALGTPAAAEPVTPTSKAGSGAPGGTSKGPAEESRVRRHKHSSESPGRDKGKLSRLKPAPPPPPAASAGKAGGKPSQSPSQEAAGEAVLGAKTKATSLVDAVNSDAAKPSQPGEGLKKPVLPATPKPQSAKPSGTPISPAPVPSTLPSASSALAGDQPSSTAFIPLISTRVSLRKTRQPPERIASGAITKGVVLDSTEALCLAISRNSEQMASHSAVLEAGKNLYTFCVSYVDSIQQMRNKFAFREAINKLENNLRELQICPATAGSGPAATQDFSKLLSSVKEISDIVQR
Data set [11] deals with Phosphatidylinositol 4,5-bisphosphate 3-kinase catalytic subunit gamma isoform (Homo sapiens, UniProt P48736). Nature of the data set: Inhibition of human recombinant PI3Kgamma.
Data set [12] addresses Protein kinase C zeta type (Homo sapiens, UniProt Q05513). Put plainly: Inhibition of PKCzeta by SPA.
Data set [13] has as its target Vascular endothelial growth factor receptor 2 (Homo sapiens, UniProt P35968). Put plainly: Inhibition of human recombinant KDR.
Data set [14] is filed under the species Rattus norvegicus. Nature of the data set: Prolongation of allograft survival in rat heterotropic heart transplant model. The data set is classed as functional, organism-based.
Data set [15] deals with Tyrosine-protein kinase JAK1 (Homo sapiens, UniProt P23458). Nature of the data set: Inhibition of human recombinant JAK1.
Chain of Tyrosine-protein kinase JAK1 (P23458 whole entry): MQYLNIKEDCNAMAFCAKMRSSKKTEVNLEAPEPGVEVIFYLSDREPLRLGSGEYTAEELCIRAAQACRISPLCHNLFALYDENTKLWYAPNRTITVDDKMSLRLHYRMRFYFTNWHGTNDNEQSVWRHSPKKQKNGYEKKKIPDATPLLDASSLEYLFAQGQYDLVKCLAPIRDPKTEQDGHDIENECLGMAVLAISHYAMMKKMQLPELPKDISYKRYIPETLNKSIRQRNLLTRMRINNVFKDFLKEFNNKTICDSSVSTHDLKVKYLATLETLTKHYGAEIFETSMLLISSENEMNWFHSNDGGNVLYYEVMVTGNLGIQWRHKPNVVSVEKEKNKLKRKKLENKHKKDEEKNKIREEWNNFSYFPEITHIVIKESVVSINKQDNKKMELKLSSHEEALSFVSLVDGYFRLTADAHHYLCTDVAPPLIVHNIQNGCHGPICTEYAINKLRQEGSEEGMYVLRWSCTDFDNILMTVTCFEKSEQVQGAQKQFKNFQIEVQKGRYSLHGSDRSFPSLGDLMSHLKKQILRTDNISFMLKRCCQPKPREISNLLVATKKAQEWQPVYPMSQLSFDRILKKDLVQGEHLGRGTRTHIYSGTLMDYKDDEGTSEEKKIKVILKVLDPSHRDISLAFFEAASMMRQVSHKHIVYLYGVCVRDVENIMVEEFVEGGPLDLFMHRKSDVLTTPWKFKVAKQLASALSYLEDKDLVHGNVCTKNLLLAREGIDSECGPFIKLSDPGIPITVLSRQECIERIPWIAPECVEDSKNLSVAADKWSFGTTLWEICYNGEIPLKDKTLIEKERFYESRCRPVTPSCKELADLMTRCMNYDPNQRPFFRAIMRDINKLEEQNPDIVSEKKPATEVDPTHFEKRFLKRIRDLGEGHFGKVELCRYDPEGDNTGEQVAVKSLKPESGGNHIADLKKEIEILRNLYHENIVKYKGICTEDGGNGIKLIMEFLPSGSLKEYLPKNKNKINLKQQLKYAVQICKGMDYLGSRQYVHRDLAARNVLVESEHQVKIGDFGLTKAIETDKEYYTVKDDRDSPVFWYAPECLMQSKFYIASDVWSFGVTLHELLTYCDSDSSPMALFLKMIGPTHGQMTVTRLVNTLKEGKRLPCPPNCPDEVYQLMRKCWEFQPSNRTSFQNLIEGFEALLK

Chain of Protein kinase C eta type (P24723 whole entry): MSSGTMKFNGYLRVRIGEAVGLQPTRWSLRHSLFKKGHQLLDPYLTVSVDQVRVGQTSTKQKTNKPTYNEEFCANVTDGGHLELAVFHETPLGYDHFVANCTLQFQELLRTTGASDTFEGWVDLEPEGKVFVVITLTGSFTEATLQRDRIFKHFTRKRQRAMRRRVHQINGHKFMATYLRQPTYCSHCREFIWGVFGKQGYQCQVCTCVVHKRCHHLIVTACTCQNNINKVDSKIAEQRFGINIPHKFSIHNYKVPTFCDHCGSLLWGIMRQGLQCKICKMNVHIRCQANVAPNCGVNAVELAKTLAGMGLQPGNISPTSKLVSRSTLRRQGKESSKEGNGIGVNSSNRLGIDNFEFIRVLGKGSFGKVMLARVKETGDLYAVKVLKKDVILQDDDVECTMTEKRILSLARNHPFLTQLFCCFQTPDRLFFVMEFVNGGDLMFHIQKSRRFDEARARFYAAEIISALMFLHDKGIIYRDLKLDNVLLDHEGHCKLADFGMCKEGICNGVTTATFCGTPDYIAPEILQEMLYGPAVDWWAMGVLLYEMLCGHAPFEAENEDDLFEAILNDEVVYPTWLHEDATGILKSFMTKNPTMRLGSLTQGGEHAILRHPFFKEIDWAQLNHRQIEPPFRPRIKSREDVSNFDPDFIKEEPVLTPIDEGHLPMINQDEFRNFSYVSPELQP
Chain of Mitogen-activated protein kinase 10 (P53779 whole entry): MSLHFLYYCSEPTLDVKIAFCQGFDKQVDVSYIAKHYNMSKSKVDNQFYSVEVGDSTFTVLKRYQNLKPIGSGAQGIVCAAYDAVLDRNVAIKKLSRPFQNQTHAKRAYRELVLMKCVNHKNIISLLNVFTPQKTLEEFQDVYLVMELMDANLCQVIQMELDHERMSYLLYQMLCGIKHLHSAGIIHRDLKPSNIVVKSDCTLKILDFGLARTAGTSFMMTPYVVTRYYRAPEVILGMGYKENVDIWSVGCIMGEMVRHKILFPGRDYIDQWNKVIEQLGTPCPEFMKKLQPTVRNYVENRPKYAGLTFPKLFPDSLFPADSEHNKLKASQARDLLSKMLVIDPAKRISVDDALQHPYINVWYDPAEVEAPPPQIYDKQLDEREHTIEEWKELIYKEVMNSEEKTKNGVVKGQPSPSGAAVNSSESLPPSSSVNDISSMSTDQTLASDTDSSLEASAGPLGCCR
Chain of Insulin-like growth factor 1 receptor (P08069 31-736 limits assumed): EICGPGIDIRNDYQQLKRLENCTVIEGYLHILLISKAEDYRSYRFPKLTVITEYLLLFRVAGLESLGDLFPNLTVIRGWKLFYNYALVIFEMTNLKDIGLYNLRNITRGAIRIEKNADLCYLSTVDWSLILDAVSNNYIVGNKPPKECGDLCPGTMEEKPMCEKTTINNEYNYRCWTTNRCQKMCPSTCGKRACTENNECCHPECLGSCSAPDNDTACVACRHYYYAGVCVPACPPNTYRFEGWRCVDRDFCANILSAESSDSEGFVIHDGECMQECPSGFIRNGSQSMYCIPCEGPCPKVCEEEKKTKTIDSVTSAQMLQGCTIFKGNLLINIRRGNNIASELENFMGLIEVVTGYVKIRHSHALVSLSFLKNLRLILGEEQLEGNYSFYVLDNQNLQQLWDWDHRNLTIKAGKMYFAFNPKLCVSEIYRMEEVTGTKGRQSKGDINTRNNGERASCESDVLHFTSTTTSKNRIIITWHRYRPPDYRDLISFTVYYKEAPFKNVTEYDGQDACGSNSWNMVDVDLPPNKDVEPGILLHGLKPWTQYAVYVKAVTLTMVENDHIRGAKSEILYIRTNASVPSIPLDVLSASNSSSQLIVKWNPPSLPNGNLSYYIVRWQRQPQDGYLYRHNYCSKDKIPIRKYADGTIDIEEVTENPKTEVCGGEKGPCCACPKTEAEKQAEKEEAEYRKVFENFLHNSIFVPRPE
Chain of Insulin-like growth factor 1 receptor (P08069 741-1367 limits assumed): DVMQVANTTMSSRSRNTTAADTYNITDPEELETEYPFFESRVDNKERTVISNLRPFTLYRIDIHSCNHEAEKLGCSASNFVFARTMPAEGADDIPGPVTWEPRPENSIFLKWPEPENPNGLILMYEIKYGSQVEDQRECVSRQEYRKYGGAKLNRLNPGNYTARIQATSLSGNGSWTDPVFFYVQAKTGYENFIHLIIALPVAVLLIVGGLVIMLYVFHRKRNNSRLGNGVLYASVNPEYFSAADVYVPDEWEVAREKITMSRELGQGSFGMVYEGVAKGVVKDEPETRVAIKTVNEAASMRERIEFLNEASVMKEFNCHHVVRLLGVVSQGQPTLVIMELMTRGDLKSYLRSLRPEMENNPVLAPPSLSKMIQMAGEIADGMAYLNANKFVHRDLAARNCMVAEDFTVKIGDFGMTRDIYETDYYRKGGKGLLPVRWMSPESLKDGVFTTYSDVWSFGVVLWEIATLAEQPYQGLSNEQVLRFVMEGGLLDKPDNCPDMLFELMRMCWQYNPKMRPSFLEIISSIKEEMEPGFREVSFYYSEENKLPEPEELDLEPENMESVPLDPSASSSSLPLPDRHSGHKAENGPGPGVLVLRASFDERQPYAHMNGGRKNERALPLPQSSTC

Broadly, the IC50 is the concentration that gives 50% inhibition. What is called clearance is the rate of elimination divided by the concentration. A high value points to a high capacity for elimination. Consider `CN1CCN(c2nc(C3=C(c4c[nH]c5ccccc45)C(=O)NC3=O)c3ccccc3n2)CC1` [SOTRASTAURIN], for which the IC50 in [1] is 1.3 nM; in data set [2] it was more than 10 µM; in data set [3], 3.7 µM; in data set [4], 2300 nM; in data set [5] it was 6.1 nM; in data set [6] it was more than 10 µM. Further, the IC50 is more than 10 µM in data set [8]; more than 10 µM in [9]; 3.3 µM in data set [10]; more than 10 µM in data set [11]; 5.4 µM in data set [12]; 3.9 µM in data set [13]. In addition, the IC50 in [15] was found to be 7.3 µM. The clearance in [7] worked out at 51.2 mL/min/kg. In addition, the result in data set [14] was Active.
